An excerpt weighted towards active compounds, which were near 1.8% of everything screened.
L929 necroptosis: inhibitors of zVAD-triggered necroptosis, primary screen, L929 cells. viability rescue, % at 10 µM. AID 1377, 2008. actives 0.38% (n = 220,000). L929 zVAD necroptosis rescue, ATP luminescence, 24 h; with zVAD 60 µM;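 active = activation, scaled between plate controls, above about 75%, limit read from the data; inactive = activation under that limit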;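 note: 0% = zVAD with DMSO and 100% = DMSO alone without zVAD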
Furin inh: human furin inhibitors, primary screen, biochemical, fluorescence intensity; P09958; purified furin, fluorogenic substrate cleavage; inhibition, % at 20 µM or 30 µM; actives 0.061% (n = 220,000); in the data active = inhibition above about 25%
Target sequence (P09958 108-714 limits assumed): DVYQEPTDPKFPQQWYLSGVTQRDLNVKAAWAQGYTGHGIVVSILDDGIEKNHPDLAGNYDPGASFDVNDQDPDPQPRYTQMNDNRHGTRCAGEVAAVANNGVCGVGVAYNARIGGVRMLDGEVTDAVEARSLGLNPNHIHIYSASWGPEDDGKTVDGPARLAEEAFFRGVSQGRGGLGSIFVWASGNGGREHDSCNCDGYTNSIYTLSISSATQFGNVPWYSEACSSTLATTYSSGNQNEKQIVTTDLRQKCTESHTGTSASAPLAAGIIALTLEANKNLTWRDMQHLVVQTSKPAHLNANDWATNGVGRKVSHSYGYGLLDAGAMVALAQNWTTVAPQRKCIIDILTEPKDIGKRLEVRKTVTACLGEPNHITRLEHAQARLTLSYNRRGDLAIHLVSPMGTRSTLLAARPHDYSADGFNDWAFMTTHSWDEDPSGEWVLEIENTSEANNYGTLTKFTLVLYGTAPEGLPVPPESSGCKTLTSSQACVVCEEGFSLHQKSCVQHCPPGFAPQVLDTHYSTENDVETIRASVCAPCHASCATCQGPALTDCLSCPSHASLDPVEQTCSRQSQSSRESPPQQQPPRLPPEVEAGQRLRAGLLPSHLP
HSV augment: enhancers of HSV replication in host cells, fold increase, host cell viability | HSV replication augmentation in cells | maximum fold increase | actives 0.005% (n = 220,000); in the data active = maximum fold increase above about 1.5; tested in PC3 cells
Dynein transport: inhibitors of GR-EGFP nuclear translocation, primary screen, dynein cargo transport inhibitor project, imaging, high-content, 3617.4 mouse cells; test concentration mostly 20 µM; stimulated with dexamethasone, 1 µM; hits give low values; z-score, hits read low; actives 0.47% (n = 220,000); AID 1381, 2008;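 active = plate z-score of nuclear minus cytoplasmic receptor signal below a set negative limit, without overly bright fluorescence or cell loss, cut at about -3.5 in these data, passing the limit was not always enough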;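 note: z-score of nuclear minus cytoplasmic ring GR-EGFP intensity difference per well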
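Schedule: 48 h induction, then 1 h compound, then 30 min agonist, 37 °C. Buffer or medium: tetracycline-free induction medium containing charcoal-stripped FBS. Reagent: 1.0 µM final dexamethasone stimulus. Evaluation: nuclear versus cytoplasmic GR-EGFP signal, averaged per well. Signal: high-content fluorescence imaging after fixation.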
Autophagy HCS: autophagy modulators in MEF cells, primary screen, imaging, high-content, MEF GFP-LC3; calls only at 10 µM (by protocol); actives 0.98% (n = 190,000); MEF GFP-LC3 puncta imaging; test concentration mostly 10 µM;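 active = percentage of spot-positive cells more than 3 SD above its plate mean, without a fluorescence outlier flag or 80% toxicity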;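 note: spot-positive cell cutoff set from DMSO-treated cells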
TNF death inh: inhibitors of TNF-alpha triggered necroptosis, primary screen, cell-based, Jurkat FADD-/-, single concentration. Jurkat FADD-/- TNF necroptosis rescue, ATP luminescence, 24 h; 0 = TNF only, 100 = no-TNF cells. activation (protection from cell death), % at 10 µM. actives 0.068% (n = 220,000). AID 463075, 2010;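 active = activation, meaning protection from cell death, of at least 50% relative to plate controls; inactive = activation below 50%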;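 note: necroptosis triggered by 40 ng/mL TNF-alpha added together with compound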
The depositor's hits bear a star; i = inactive; ? = inconclusive; · = not tested or not shown; + = active, no number.

SMILES	L929 necroptosis	Furin inh	HSV augment	Dynein transport	Autophagy HCS	TNF death inh
CN(c1cccc(NC(=O)CN(c2cccc(F)c2)S(C)(=O)=O)c1)S(C)(=O)=O	2	-37	i	0.26	i	0
Clc1cccc(-c2cc3nc4c(c(N5CCNCC5)n3n2)CCCC4)c1	-2	-22	i	-2.8	+	-14
COc1ccc(CNC(=O)C/C(C)=N/NC(=O)Cc2ccc(OC)cc2)cc1	1	-17	i	-0.71	i	1
CCn1cc(/C=C/C(=O)Nc2ccn(Cc3c(F)c(F)cc(F)c3F)n2)cn1	1	-6	i	0.42	i	78*
CCN(CC)CCCNC(=O)CC1Oc2ccc(C)cc2NC1=O (stereo not given)	1	-32	i	0.088	i	-1
NC(=O)c1cc(NC(=O)CCCc2nc3ccccc3s2)cc(C(N)=O)c1	1	-19	i	0.17	·	2
Cc1ccc(C2(c3noc(CN(C)Cc4cnn(C)c4)n3)CCCC2)cc1	-1	-22	i	-0.49	i	-2
CC(=O)Oc1ccc2c(=O)c(-c3nc4ccccc4s3)coc2c1	-1	-26	i	1.5	i	-2
COc1ccc(C2NC(=S)NC(C)=C2C(=O)Nc2ccccn2)cc1OC (stereo not given)	0	-13	i	1.6	+	0
CCC1CN(C(=O)Nc2ccc(C)cc2)c2cc(C)ccc2O1 (stereo not given)	0	-24	i	-0.89	+	2
Cc1nc2ccccc2c2nc3ccccc3n12	34	-22	i	0.3	i	2
N#Cc1c(C(F)(F)F)cc(-c2ccco2)nc1SCc1ccccn1	1	-13	i	-0.61	+	-3
Cc1cc(NC(c2ccc(Cl)cc2)c2ccc3cccnc3c2O)no1 (stereo not given)	49	-21	i	0.84	+	-11
COc1ccc(-n2nc(C(C)=O)c(=O)[nH]c2=O)cc1	1	-14	i	0.98	i	2
CCOC(=O)C1CCN(c2nc3ccccc3nc2C(C#N)C(=O)OC(C)C)CC1 (stereo not given)	1	-13	?	-0.61	+	-4
CCOC(=O)c1cnc(SC)nc1Oc1cccc(NS(=O)(=O)c2ccc(C)cc2)c1	1	-10	i	-0.45	+	-1
CCOC(=O)c1ccc(NC(=O)C(=O)NCc2ccco2)cc1	2	-16	i	-0.093	i	0
O=C(Nc1ccc2oc(=O)ccc2c1)c1cc2ccccc2o1	·	-19	i	0.75	i	-4
Cc1cc(=O)oc2c(CN3CC(C)OC(C)C3)c(O)c(Cl)cc12 (stereo not given)	1	-170	i	-1.2	i	0
O=C(COc1ccccc1)Nc1ccc2c(c1)Cc1cc(NC(=O)COc3ccccc3)ccc1-2	1	-21	i	-0.38	i	2
COc1ccc(C2NC(=S)NC(C)=C2C(=O)c2ccccc2)cc1OC (stereo not given)	0	-4	i	1.2	i	0
Cn1c(C(=O)NCCCN2CCc3ccccc3C2)cc2c(=O)n(C)c3ccccc3c21	19	-12	i	1.1	i	1
O=C(CN1C(=O)c2ccccc2C1=O)Nc1sc2c(c1C(=O)NCc1ccco1)CCCC2	0	29*	i	2.3	i	-1
O=C(c1ccco1)N1CCN(S(=O)(=O)Cc2ccccc2Cl)CC1	0	-15	i	-0.38	i	0
CCOC(=O)/C(=C/C=C1\Sc2cc(OCC)c(OCC)cc2N1CC)C(C)=O	3	7	·	3.5	+	0
SMILES	L929 necroptosis	Furin inh	HSV augment	Dynein transport	Autophagy HCS	TNF death inh
Cn1ncc(Cl)c1C(=O)Nc1cccc(Cl)c1	0	30*	i	0.25	i	-1
CC1=CC2=NC(=O)/C(=C/c3cccs3)C(=N)N2O1	0	-2	i	1.4	·	3
CCc1ccc(C(=O)/C=C/c2ccc([N+](=O)[O-])o2)cc1	0	-12	i	-1.5	+	-12
COC(=O)c1ccc(Nc2cc(C)nc3ccc(C)cc23)cc1	-1	14	i	-0.34	·	-24
CN(CC(O)COc1ccc(OCC(O)CN(C)C2CCCCC2)cc1)C1CCCCC1 (stereo not given)	0	-12	i	-0.34	+	0
O=C(N/N=C/C1=C(N2CCOCC2)C(=C\c2ccccc2)/CC1)Nc1ccccc1	0	-14	i	0.27	i	2
CC(C)(C)c1ccc(C(O)CCCN2CCC(C(O)(c3ccccc3)c3ccccc3)CC2)cc1 (stereo not given)	2	-15	i	-6.2	+	-29
CCc1ccc(NC(=O)/C(C#N)=C/c2cc3ccc(C)cc3nc2N2CCOCC2)cc1	0	-7	i	-0.36	+	0
COc1ccccc1-n1cccc1C=O	1	-26	i	-0.7	i	1
COCCOC(=O)c1[nH]c2c(c1C)C(=O)CC(c1ccccc1)C2 (stereo not given)	-1	-17	·	0.29	+	-17
CCN(CC)c1ccc(/C=C/C(=O)C2C(=O)C=C(C)OC2=O)cc1 (stereo not given)	1	-8	?	-2.7	+	-4
CCOC(=O)c1c(Nc2ccc(Cl)cc2)sc(/C=C2\C=Nc3ccccc32)c1O	2	-21	i	-1.1	+	0
O=C(/C=C/c1ccccc1)c1cc(Br)ccc(=O)c1O	0	-12	?	-1.3	i	-16
COC(=O)/C(=C1/Oc2cc(C)oc(=O)c2S1)C(F)(F)F	-2	-25	i	-3.1	+	-19
COc1cc2c3nnc(-c4ccc(F)cc4)c-3cn(Cc3ccccc3F)c2cc1OC	-1	-44	?	0.23	+	-18
N#C/C(=C/c1ccc(-c2ccccc2)o1)c1nc(-c2cccs2)cs1	·	-24	?	-5.3	+	4
Cc1ccc(S(=O)(=O)C(C#N)=C2N(C)c3ccccc3N2C)cc1	1	-11	i	1.3	+	0
COc1cc(OC)cc(N2C(=O)CSCC2=O)c1	1	-19	i	0.057	·	4
Cc1cnc(CN2CCCC(C(=O)c3ccc4c5c(cccc35)CC4)C2)[nH]1 (stereo not given)	0	-3	i	1.3	+	3

Screening results from PubChem.
